assay: Chemical stability in 200 mM sodium borate buffer at pH 9.2; format: physicochemical
How it was run: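 Alkaline hydrolysis followed by loss of the intact benzoxazinone ring absorbance maximum (340 nm 10 nm) in 200 mM sodium borate, pH 9.2, with 1% DMSO.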

half-life [h] | Compound
115 | CCc1cc(N(C)C)cc2nc(-c3cccnc3N3CCN(C4CCN(C)CC4)CC3)oc(=O)c12
0.933 | CCc1cccc2nc(-c3cccnc3N3CCN(C4CCN(C)CC4)CC3)oc(=O)c12
122 | CCc1cc(N(C)C)cc2nc(-c3cccnc3N3CCN(C)CC3)oc(=O)c12
23.3 | CCc1cc(OC)cc2nc(-c3cccnc3N3CCN(C4CCN(C)CC4)CC3)oc(=O)c12
1.08 | CCc1cccc2nc(-c3cccnc3N3CCN(C)CC3)oc(=O)c12
1.48 | CCc1cccc2nc(-c3cccnc3N3CCC(C(=O)O)CC3)oc(=O)c12
16.7 | CCc1cc(OC)cc2nc(-c3cccnc3N3CCC(C(=O)O)CC3)oc(=O)c12
4 | CCc1cc(OC)cc2nc(-c3cccnc3N3CCN(C)CC3)oc(=O)c12

assay: Stability in heparin treated rat plasma at 2 uM at 37 degC by electrospray ionization mass spectrometry; format: ADME, cell-free
How it was run: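 Compounds at […] incubated at 37 °C in heparinized rat plasma. Plasma proteins precipitated with acetonitrile, then compound quantified by ESI-MS against an internal standard. t1/2 derived from a first-order rate constant fitted to concentration versus time.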

half-life at 2 µM [h] | Compound
2.5 | CCc1cc(OC)cc2nc(-c3cccnc3N3CCC[C@@H](C(=O)O)C3)oc(=O)c12
0.867 | CCc1cc(OC)cc2nc(-c3cccnc3N3CCN(CCOC)CC3)oc(=O)c12
0.317 | CCc1cc(OC)cc2nc(-c3cccnc3N3CCN(CCN4CCOCC4)CC3)oc(=O)c12
2.33 | CCc1cc(OC)cc2nc(-c3cccnc3N3CCC[C@H](C(=O)O)C3)oc(=O)c12
0.183 | CCc1cc(OC)cc2nc(-c3cccnc3N3CCN(CCC#N)CC3)oc(=O)c12
1.15 | CCc1cc(OC)cc2nc(-c3cccnc3N3CCN(CC4CC4)CC3)oc(=O)c12
1.35 | CCc1cc(OC)cc2nc(-c3cccnc3N3CCC(C(=O)O)CC3)oc(=O)c12
4.5 | CCc1cc(OC)cc2nc(-c3cccnc3N3CCN(CC(=O)O)CC3)oc(=O)c12
0.13 | CCc1cc(OC)cc2nc(-c3cccnc3N3CCN(CCN(C)C)CC3)oc(=O)c12
0.85 | CCCCN1CCN(c2ncccc2-c2nc3cc(OC)cc(CC)c3c(=O)o2)CC1
1.5 | CCc1cc(OC)cc2nc(-c3cccnc3N3CCN(C4CCCC4)CC3)oc(=O)c12
0.283 | CCc1cc(OC)cc2nc(-c3cccnc3N3CCN(CCO)CC3)oc(=O)c12
0.8 | CCc1cc(OC)cc2nc(-c3cccnc3N3CCN(CC(C)C)CC3)oc(=O)c12
1.4 | CCc1cc(OC)cc2nc(-c3cccnc3N3CCN(C)CC3)oc(=O)c12
